How the values were obtained:
[1] = biological target: T1, Peroxisome proliferator-activated receptor delta (Homo sapiens, UniProt Q03181); test: Transactivation of human PPARdelta expressed in monkey CV-1 cells coexpressing TK-PPRE-Luc after 24 hrs by luciferase reporter gene assay; format: cell-based
T1 sequence (Q03181 whole entry): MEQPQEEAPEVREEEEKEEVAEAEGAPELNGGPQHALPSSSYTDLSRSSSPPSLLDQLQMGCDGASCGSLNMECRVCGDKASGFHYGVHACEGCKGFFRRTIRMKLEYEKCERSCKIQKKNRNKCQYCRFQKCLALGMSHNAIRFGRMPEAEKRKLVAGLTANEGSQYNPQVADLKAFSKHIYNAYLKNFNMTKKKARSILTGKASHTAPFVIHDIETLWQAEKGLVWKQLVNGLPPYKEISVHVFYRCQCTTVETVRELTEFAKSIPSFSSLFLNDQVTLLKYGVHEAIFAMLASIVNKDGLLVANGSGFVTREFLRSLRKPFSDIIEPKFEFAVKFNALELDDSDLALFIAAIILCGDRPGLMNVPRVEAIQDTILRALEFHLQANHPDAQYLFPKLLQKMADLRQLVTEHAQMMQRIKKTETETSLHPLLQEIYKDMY
Method in brief: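 Agonist activity tested in transiently transfected CV-1 cells by reporter assay. EC50 is the molar concentration giving 50% of the maximal reporter activity.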

[2] = biological target: T2, Peroxisome proliferator-activated receptor alpha (Homo sapiens, UniProt Q07869); test: Transactivation of human PPARalpha expressed in monkey CV-1 cells coexpressing TK-PPRE-Luc after 24 hrs by luciferase reporter gene assay; format: cell-based
T2 sequence (Q07869 whole entry): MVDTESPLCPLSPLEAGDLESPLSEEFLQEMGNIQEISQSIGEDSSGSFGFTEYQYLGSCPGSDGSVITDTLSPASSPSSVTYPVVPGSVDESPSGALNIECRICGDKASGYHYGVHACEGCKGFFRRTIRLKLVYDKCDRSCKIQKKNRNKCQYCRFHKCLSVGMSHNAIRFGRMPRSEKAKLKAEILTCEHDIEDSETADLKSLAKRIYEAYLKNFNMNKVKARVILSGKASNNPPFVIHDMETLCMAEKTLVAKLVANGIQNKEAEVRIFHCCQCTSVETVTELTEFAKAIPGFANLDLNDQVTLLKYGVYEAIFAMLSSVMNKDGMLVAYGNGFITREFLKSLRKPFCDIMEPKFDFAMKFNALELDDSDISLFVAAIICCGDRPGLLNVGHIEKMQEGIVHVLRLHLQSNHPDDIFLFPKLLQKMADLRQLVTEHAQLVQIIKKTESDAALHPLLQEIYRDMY

[3] = biological target: T3, Peroxisome proliferator-activated receptor gamma (Homo sapiens, UniProt P37231); test: Transactivation of human PPARgamma expressed in monkey CV-1 cells coexpressing TK-PPRE-Luc after 24 hrs by luciferase reporter gene assay; format: cell-based
T3 sequence (P37231 whole entry): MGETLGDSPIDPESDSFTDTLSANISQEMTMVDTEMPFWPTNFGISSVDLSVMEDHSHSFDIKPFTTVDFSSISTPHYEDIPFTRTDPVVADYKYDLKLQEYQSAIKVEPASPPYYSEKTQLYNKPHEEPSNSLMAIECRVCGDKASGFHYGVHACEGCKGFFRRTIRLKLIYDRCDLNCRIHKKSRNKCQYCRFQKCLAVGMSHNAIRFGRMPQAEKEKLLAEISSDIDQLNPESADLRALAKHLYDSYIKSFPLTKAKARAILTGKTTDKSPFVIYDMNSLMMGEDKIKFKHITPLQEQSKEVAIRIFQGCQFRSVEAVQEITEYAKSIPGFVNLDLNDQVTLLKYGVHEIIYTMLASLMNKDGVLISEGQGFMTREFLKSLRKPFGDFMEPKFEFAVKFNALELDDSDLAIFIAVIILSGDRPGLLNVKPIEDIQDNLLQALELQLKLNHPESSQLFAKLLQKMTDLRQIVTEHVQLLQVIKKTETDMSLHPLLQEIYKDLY

[4] = Cmax in Sprague-Dawley rat at 10 mg/kg, po by LC-MS/MS analysis; format: ADME, organism-based; set-up: dose 10 mg/kg, route oral; settings: in vivo
Method in brief: (§1)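 Formulation: ethanol 10%, DMSO 10%, Cremophor EL 10%, […], PEG400 30%. PK parameters taken from composite mean plasma concentration–time profiles, given as mean ± SD.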

[5] = Metabolic stability in dog liver microsomes assessed as parent compound remaining at 1 uM after 30 mins in presence of NADPH by LC-MS/MS analysis; format: ADME, Canis lupus familiaris, microsome; settings: read-out: Stability
Method in brief: (§2)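 Compound incubated with liver microsomes for 30 min. Percentage of parent remaining quantified by LC-MS/MS. Means of duplicate determinations.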

[6] = Total AUC in Sprague-Dawley rat at 10 mg/kg, po by LC-MS/MS analysis; format: ADME, organism-based; set-up: dose 10 mg/kg, route oral, time AUCmax; settings: in vivo; method in brief: as §1
CYP2C9 = CYP2C9 (Homo sapiens, UniProt P11712); test: Inhibition of tolbutamide 4-hydroxylase activity of CYP2C9 in human liver microsomes at 10 uM preincubated for 5 mins followed by NADPH addition measured after 15 mins by LC-MS/MS analysis; format: ADME; settings: probe tolbutamide (4-hydroxylation)
Chain of CYP2C9 (P11712 whole entry): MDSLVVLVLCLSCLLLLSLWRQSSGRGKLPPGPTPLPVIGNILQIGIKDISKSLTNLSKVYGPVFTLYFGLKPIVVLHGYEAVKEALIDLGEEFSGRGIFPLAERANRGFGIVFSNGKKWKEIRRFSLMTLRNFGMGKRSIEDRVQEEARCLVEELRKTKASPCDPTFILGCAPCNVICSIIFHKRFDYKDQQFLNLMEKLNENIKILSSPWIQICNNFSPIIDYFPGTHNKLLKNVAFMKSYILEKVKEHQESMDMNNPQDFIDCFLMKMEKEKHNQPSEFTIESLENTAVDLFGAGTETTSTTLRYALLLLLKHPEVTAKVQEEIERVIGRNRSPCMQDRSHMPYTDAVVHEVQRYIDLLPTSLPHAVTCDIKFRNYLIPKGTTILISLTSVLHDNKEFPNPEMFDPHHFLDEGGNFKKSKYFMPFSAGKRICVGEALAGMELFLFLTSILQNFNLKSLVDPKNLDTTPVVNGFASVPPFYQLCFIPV
Method in brief: (§3)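 Compound incubated with liver microsomes and isotype-specific CYP substrates for 15 min. Activity expressed as percent inhibition relative to incubation without compound. Values are means of duplicates.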

CYP2C19 = CYP2C19 (Homo sapiens, UniProt P33261); test: Inhibition of S-mephenytoin 4-hydroxylase activity of CYP2C19 in human liver microsomes at 10 uM preincubated for 5 mins followed by NADPH addition measured after 15 mins by LC-MS/MS analysis; format: ADME; settings: probe S-mephenytoin (4-hydroxylation); method in brief: as §3
Chain of CYP2C19 (P33261 whole entry): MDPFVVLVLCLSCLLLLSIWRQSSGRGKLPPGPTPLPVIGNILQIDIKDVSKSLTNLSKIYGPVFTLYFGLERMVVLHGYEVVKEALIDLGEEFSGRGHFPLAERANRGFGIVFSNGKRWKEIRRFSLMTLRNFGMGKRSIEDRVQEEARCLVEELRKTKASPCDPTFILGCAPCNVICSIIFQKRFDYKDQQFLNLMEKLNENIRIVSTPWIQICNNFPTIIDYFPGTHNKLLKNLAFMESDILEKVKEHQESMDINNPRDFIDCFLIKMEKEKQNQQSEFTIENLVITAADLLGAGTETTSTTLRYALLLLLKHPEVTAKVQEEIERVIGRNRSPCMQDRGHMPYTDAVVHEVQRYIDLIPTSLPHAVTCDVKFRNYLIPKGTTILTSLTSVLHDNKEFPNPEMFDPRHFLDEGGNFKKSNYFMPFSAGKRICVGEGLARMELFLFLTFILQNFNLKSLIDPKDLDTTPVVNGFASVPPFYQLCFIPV

[7] = Total AUC in Sprague-Dawley rat at 1 mg/kg, iv by LC-MS/MS analysis; format: ADME, organism-based; set-up: dose 1 mg/kg, route intravenous, time AUCmax; settings: in vivo
Method in brief: (§4)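 Rats (n = 4) given 1 mg/kg iv. Vehicle: ethanol 10%, DMSO 10%, Cremophor EL 10%, water 50%, PEG400 30%. Parameters calculated from composite mean plasma concentration–time data, reported as mean ± SD.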

[8] = biological target: Voltage-gated inwardly rectifying potassium channel KCNH2 (Homo sapiens, UniProt Q12809); test: Inhibition of human ERG after 4 hrs by fluorescence polarization assay
Chain of Voltage-gated inwardly rectifying potassium channel KCNH2 (Q12809 whole entry): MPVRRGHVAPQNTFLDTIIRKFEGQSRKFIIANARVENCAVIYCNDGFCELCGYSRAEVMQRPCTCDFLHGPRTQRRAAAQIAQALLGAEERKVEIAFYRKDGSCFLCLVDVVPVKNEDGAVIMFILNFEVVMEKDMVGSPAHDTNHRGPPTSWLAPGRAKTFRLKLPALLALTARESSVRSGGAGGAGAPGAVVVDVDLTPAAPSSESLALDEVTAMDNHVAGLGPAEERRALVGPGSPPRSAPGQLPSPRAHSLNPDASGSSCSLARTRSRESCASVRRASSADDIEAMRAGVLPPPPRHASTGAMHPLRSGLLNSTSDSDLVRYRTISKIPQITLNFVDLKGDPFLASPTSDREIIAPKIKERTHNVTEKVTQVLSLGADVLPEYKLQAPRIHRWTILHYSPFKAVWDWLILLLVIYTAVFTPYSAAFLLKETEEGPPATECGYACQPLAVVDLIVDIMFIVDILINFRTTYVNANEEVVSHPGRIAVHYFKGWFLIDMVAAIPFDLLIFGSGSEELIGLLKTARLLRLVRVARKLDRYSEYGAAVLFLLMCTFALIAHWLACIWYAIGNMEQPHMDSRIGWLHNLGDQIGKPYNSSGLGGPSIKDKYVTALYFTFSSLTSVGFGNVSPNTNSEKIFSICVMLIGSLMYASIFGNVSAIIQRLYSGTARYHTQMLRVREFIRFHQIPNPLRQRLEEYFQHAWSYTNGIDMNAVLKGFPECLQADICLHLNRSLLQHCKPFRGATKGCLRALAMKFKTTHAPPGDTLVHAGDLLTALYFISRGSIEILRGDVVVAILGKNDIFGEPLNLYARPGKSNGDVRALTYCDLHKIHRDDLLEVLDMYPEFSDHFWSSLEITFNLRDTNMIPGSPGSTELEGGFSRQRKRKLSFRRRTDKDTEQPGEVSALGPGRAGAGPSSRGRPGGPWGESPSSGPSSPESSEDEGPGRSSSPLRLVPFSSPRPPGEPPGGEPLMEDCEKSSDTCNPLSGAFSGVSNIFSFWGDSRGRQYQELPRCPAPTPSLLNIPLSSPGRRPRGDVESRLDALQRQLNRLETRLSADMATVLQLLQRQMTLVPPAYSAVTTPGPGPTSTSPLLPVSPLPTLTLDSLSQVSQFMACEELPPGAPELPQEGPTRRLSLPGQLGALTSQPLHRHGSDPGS
Method in brief: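 hERG channel binding measured by a fluorescence polarization (Predictor) assay. IC50 obtained by four-parameter non-linear regression.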

[9] = Permeability of the compound at 10 uM at pH 7.4 after 5 hrs by PAMPA; format: ADME; settings: read-out: permeability
Method in brief: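 PAMPA. Effective permeability calculated after 5 h. Values are the mean of four determinations.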

CYP1A2 = biological target: T4, CYP1A2 (Homo sapiens, UniProt P05177); test: Inhibition of phenacetin O-deethylase activity of CYP1A2 in human liver microsomes at 10 uM preincubated for 5 mins followed by NADPH addition measured after 15 mins by LC-MS/MS analysis; format: ADME; settings: probe phenacetin (O-deethylation); method in brief: as §3
T4 sequence (P05177 whole entry): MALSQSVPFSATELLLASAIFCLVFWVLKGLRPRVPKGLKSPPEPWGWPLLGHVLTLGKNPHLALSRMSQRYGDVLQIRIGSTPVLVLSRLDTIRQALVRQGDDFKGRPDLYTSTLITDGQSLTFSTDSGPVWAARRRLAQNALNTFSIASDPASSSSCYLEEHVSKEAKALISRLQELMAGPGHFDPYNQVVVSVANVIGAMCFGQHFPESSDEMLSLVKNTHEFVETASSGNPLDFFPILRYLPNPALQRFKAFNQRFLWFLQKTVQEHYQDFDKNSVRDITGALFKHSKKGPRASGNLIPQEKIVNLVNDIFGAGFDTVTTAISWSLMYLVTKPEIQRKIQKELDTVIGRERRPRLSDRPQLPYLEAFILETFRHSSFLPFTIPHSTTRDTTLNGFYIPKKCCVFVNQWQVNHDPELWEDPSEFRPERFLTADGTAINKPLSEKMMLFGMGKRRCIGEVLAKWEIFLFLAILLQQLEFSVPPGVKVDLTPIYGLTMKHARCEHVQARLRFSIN

[10] = Metabolic stability in mouse liver microsomes assessed as parent compound remaining at 1 uM after 30 mins in presence of NADPH by LC-MS/MS analysis; format: ADME, microsome; settings: read-out: Stability; method in brief: as §2
[11] = Oral bioavailability in Sprague-Dawley rat at 10 mg/kg by LC-MS/MS analysis; format: ADME, organism-based; settings: in vivo; method in brief: as §1
[12] = Tmax in Sprague-Dawley rat at 10 mg/kg, po by LC-MS/MS analysis; format: ADME, organism-based; settings: in vivo; method in brief: as §1
[13] = Clearance in Sprague-Dawley rat at 1 mg/kg, iv by LC-MS/MS analysis; format: ADME, organism-based; settings: in vivo; method in brief: as §4
[14] = Half life in Sprague-Dawley rat at 1 mg/kg, iv by LC-MS/MS analysis; format: ADME, organism-based; settings: in vivo; method in brief: as §4
CYP3A4 = CYP3A4 (Homo sapiens, UniProt P08684); test: Inhibition of midazolam 1'-hydroxylase activity of CYP3A4 in human liver microsomes at 10 uM preincubated for 5 mins followed by NADPH addition measured after 15 mins by LC-MS/MS analysis; format: ADME; settings: probe midazolam (1'-hydroxylation); method in brief: as §3
Chain of CYP3A4 (P08684 whole entry): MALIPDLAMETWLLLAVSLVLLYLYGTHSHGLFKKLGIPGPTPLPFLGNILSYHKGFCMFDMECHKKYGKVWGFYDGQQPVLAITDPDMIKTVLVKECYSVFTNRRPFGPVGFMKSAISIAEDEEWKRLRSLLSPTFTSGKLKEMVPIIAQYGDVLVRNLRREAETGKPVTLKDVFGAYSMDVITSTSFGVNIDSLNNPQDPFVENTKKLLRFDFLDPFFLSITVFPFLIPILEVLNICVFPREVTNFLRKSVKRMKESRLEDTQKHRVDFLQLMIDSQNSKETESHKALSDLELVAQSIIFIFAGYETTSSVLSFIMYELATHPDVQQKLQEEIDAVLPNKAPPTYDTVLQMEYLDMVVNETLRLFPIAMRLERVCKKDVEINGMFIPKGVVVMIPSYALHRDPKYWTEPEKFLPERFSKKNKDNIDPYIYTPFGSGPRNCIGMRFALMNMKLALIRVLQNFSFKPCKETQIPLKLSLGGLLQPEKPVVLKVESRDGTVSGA

CYP2D6 = CYP2D6 (Homo sapiens, UniProt P10635); test: Inhibition of dextromethorphan O-demethylase activity of CYP2D6 in human liver microsomes at 10 uM preincubated for 5 mins followed by NADPH addition measured after 15 mins by LC-MS/MS analysis; format: ADME; settings: probe dextromethorphan (O-demethylation); method in brief: as §3
Chain of CYP2D6 (P10635 whole entry): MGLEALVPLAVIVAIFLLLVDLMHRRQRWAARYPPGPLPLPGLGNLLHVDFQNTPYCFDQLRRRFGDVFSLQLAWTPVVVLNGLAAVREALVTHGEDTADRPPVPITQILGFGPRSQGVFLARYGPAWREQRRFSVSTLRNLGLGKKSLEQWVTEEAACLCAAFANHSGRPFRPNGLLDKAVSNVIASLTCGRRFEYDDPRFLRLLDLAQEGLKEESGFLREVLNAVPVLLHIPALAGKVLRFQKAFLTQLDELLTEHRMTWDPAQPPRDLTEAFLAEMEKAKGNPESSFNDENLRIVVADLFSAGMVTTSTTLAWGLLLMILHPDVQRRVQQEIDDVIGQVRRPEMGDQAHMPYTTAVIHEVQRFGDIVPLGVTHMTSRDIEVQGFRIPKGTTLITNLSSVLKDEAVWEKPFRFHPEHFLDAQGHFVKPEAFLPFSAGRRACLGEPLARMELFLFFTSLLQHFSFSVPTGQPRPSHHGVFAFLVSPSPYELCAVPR

[15] = Volume of distribution at steady state in Sprague-Dawley rat at 1 mg/kg, iv by LC-MS/MS analysis; format: ADME, organism-based; settings: in vivo, read-out: Vdss; method in brief: as §4
[16] = Metabolic stability in rat liver microsomes assessed as parent compound remaining at 1 uM after 30 mins in presence of NADPH by LC-MS/MS analysis; format: ADME, microsome; settings: read-out: Stability; method in brief: as §2
[17] = Metabolic stability in human liver microsomes assessed as parent compound remaining at 1 uM after 30 mins in presence of NADPH by LC-MS/MS analysis; format: ADME, microsome; settings: read-out: Stability; method in brief: as §2

Row | Compound | EC50 [1] | EC50 [2] | EC50 [3] | further results
1 | Cc1cc(SC(Cc2cc(C(F)(F)F)ccc2F)c2ccc(-c3ccccc3)cc2)ccc1OCC(=O)O (stereo not drawn) | 0.01 µM | > 10 µM | > 10 µM | 
2 | Cc1cc(SC(Cc2cc(F)ccc2F)c2ccc(-c3cccc(C(F)(F)F)c3)cc2)ccc1OCC(=O)O (stereo not drawn) | 0.0091 µM | > 10 µM | > 10 µM | 
3 | Cc1cc(SC(Cc2cc(F)ccc2F)c2ccc(-c3cc(F)c(F)c(F)c3)cc2)ccc1OCC(=O)O (stereo not drawn) | 0.0063 µM | > 10 µM | > 10 µM | 
4 | Cc1cc(SC(Cc2cc(F)c(F)c(F)c2)c2ccc(-c3ccc(C(F)(F)F)cc3)nc2)ccc1OCC(=O)O (stereo not drawn) | 0.056 µM | > 10 µM | > 10 µM | 
5 | Cc1cc(SC(Cc2cc(Cl)ccc2Cl)c2ccc(-c3cc(F)c(F)c(F)c3)cc2)ccc1OCC(=O)O (stereo not drawn) | 0.0095 µM | > 10 µM | > 10 µM | 
6 | Cc1cc(SC(Cc2ccccc2)c2ccc(-c3cc(F)c(F)c(F)c3)cc2)ccc1OCC(=O)O (stereo not drawn) | 0.0045 µM | > 10 µM | > 10 µM | 
7 | Cc1cc(SC(Cc2cc(C(F)(F)F)ccc2F)c2ccc(-c3cccc(C(F)(F)F)c3)cc2)ccc1OCC(=O)O (stereo not drawn) | 0.0058 µM | > 10 µM | > 10 µM | 

Further lines, with some results ahead:

Row | EC50 [1] | EC50 [2] | EC50 [3] | Compound | further results
8 |  | > 10 µM | > 10 µM | Cc1cc(SC(Cc2ccccc2)c2ccc(-c3ccc(C(F)(F)F)cc3)cc2)ccc1OCC(=O)O (stereo not drawn) | Cmax [4]: 2.33 µg/mL; remaining at 0.5 h, 1 µM [5]: > 100%; AUC [6]: 12.5 µg·h/mL; inhibition at 0.25 h, 10 µM (CYP2C9): 35.5%; inhibition at 0.25 h, 10 µM (CYP2C19): 4.3%; AUC [7]: 3.83 µg·h/mL; IC50 [8]: > 10 µM; Papp at 5 h, 10 µM [9]: 95.4 nm/s; inhibition at 0.25 h, 10 µM (CYP1A2): 1.5%; remaining at 0.5 h, 1 µM [10]: > 100%; bioavailability [11]: 32.6%; Tmax [12]: 4.5 h; clearance [13]: 0.24 L/h/kg; half-life [14]: 3.6 h; inhibition at 0.25 h, 10 µM (CYP3A4): 7.3%; inhibition at 0.25 h, 10 µM (CYP2D6): 0%; Vd [15]: 1 L/kg; remaining at 0.5 h, 1 µM [16]: > 100%; remaining at 0.5 h, 1 µM [17]: 99.8%
9 | 0.0061 µM |  |  | Cc1cc(S[C@@H](Cc2ccccc2)c2ccc(-c3ccc(C(F)(F)F)cc3)cc2)ccc1OCC(=O)O | 
10 |  | > 10 µM | > 10 µM | Cc1cc(SC(Cc2ccccc2)c2ccc(-c3ccc(C(F)(F)F)cc3)nc2)ccc1OCC(=O)O (stereo not drawn) | 
11 | 0.018 µM | > 10 µM | > 10 µM | Cc1cc(SC(Cc2ccccc2)c2ccc(-c3cccc(C(F)(F)F)c3)cc2)ccc1OCC(=O)O (stereo not drawn) | 

Source: ChEMBL document CHEMBL4229483, “Synthesis and evaluation of an orally available "Y"-shaped biaryl peroxisome proliferator-activated receptor δ agonist” (Bioorg Med Chem, 2018)
